Results as given in ChEMBL document CHEMBL1123877, “Metabolic synthesis of arylacetic acid antiinflammatory drugs from arylhexenoic acids. 2. Indomethacin” (1987).

Tests used:
Format in all cases: functional
Rattus norvegicus [1] = assay: Vocalization threshold value was measured in rat yeast induced hyperalgesia assay at a dose of 30 mg/kg for 1 hr.
In short: (§1)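 Female Sprague-Dawley rats, 50-60 g, groups of 10, fasted overnight. Brewer's yeast (5% in 0.1 mL) injected subplantar, then oral dosing in 1% methylcellulose. An air-driven piston (2 mm) presses the plantar surface of the normal and yeast-injected paws. The pressure that causes vocalization is read on a manometer in mmHg, tested 3 h after yeast. Normal vs inflamed paw compared by paired t test. Mean ± SEM.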

Rattus norvegicus [2] = assay: Plasma drug level was measured in rat yeast induced hyperalgesia assay in presence of indomethacin at a dose of 30 mg/kg for 8 hr.
In short: (§2)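 Rats are bled after the yeast hyperalgesia test. 50 μL plasma is mixed with an equal volume of 0.1 N HCl and injected directly on a C-18 reverse-phase HPLC column. Eluent is methanol/0.01 M phosphate pH 4 (65:35), 1.5 mL/min, with UV detection at 254 nm. Parent compound and indomethacin are quantified against standard calibration. Mean ± SEM, n=10.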

Rattus norvegicus [3] = assay: (§3) Vocalization threshold value was measured in rat yeast induced hyperalgesia assay at a dose of 30 mg/kg for 24 hr.; in short: as §1
Rattus norvegicus [4] = assay: (§4) Vocalization threshold value was measured in rat yeast induced hyperalgesia assay at a dose of 30 mg/kg for 8 hr.; in short: as §1
Rattus norvegicus [5] = assay: Analgesic activity was measured in rat yeast induced hyperalgesia assay at a dose of 30 mg/kg for 24 hr.
In short: (§5)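 Female Sprague-Dawley rats, 50-60 g, groups of 10, fasted overnight. Brewer's yeast (5% in 0.1 mL) injected subplantar. Compound given orally in 1% methylcellulose, 0.1 mL/10 g. Each group tested once, always 3 h after yeast. An animal counts as analgesic if vocalization needs ≥25 mmHg on the inflamed paw. Result is percent of animals analgesic.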

Mus musculus [6] = assay: Inhibition of phenylbenzoquinone writhing in mice was tested at the dose of 30 mg/kg for 4 hr
In short: (§6)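 Male CD-1 mice, 18-22 g, groups of 10, fasted overnight. Oral dose in 1% methylcellulose (0.1 mL/10 g) at set times before phenylbenzoquinone, 2.0 mg/kg ip. Writhes counted 5-15 min after PBQ. % inhibition = 100 − (drug mean/vehicle mean × 100).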

Rattus norvegicus [7] = assay: (§7) Vocalization threshold value was measured in rat yeast induced hyperalgesia assay at a dose of 10 mg/kg for 8 hr.; in short: as §1
Rattus norvegicus [8] = assay: Vocalization threshold value was measured in rat yeast induced hyperalgesia assay at a dose of 30 mg/kg for 4 hr.; in short: as §1
Rattus norvegicus [9] = assay: Plasma drug level was measured in rat yeast induced hyperalgesia assay in presence of drug 6 or 7 at a dose of 30 mg/kg for 8 hr.; in short: as §2
Rattus norvegicus [10] = assay: Vocalization threshold value was measured in rat yeast induced hyperalgesia assay at a dose of 10 mg/kg for 1 hr.; in short: as §1
Rattus norvegicus [11] = assay: Vocalization threshold value was measured in rat yeast induced hyperalgesia assay at a dose of 30 mg/kg for 12 hr.; in short: as §1
Rattus norvegicus [12] = assay: Analgesic activity was measured in rat yeast induced hyperalgesia assay at a dose of 30 mg/kg for 12 hr.; in short: as §5
Rattus norvegicus [13] = assay: Analgesic activity was measured in rat yeast induced hyperalgesia assay at a dose of 30 mg/kg for 8 hr.; in short: as §5
Rattus norvegicus [14] = assay: Analgesic activity was measured in rat yeast induced hyperalgesia assay at a dose of 10 mg/kg for 1 hr.; in short: as §5
Rattus norvegicus [15] = assay: Analgesic activity was measured in rat yeast induced hyperalgesia assay at a dose of 10 mg/kg for 6 hr.; in short: as §5
Mus musculus [16] = assay: Inhibition of phenylbenzoquinone writhing in mice was tested at the dose of 30 mg/kg for 1 hr; in short: as §6
Rattus norvegicus [17] = assay: Plasma drug level was measured in rat yeast induced hyperalgesia assay in presence of drug 6 or 7 at a dose of 30 mg/kg for 12 hr; in short: as §2
Rattus norvegicus [18] = assay: as §7; remark: listed apart in the source
Rattus norvegicus [19] = assay: as §4; remark: listed apart in the source
Mus musculus [20] = assay: Inhibition of phenylbenzoquinone writhing in mice was tested at the dose of 30 mg/kg for 2 hr; in short: as §6
Rattus norvegicus [21] = assay: Analgesic activity was measured in rat yeast induced hyperalgesia assay at a dose of 30 mg/kg for 1 hr.; in short: as §5
Rattus norvegicus [22] = assay: as §3; remark: listed apart in the source
Rattus norvegicus [23] = assay: Analgesic activity was measured in rat yeast induced hyperalgesia assay at a dose of 30 mg/kg for 4 hr.; in short: as §5
Rattus norvegicus [24] = assay: Analgesic activity was measured in rat yeast induced hyperalgesia assay at a dose of 10 mg/kg for 8 hr.; in short: as §5
Rattus norvegicus [25] = assay: Plasma drug level was measured in rat yeast induced hyperalgesia assay in presence of indomethacin at a dose of 30 mg/kg for 12 hr.; in short: as §2
Rattus norvegicus [26] = assay: Plasma drug level was measured in rat yeast induced hyperalgesia assay in presence of indomethacin at a dose of 30 mg/kg for 24 hr.; in short: as §2
Rattus norvegicus [27] = assay: Vocalization threshold value was measured in rat yeast induced hyperalgesia assay at a dose of 10 mg/kg for 6 hr.; in short: as §1
Rattus norvegicus [28] = assay: Plasma drug level was measured in rat yeast induced hyperalgesia assay in presence of indomethacin at a dose of 30 mg/kg for 4 hr.; in short: as §2
Rattus norvegicus [29] = assay: Plasma drug level was measured in rat yeast induced hyperalgesia assay in presence of drug 6 or 7 at a dose of 30 mg/kg for 4 hr.; in short: as §2
Mus musculus [30] = assay: Inhibition of phenylbenzoquinone writhing in mice was tested at the dose of 30 mg/kg for 6 hr; in short: as §6
Rattus norvegicus [31] = assay: Plasma drug level was measured in rat yeast induced hyperalgesia assay in presence of indomethacin at a dose of 30 mg/kg for 1 hr.; in short: as §2
Rattus norvegicus [32] = assay: Plasma drug level was measured in rat yeast induced hyperalgesia assay in presence of drug 6 or 7 at a dose of 30 mg/kg for 1 hr.; in short: as §2

SMILES | Inflamed (Rattus norvegicus [1]) | Drug level (Rattus norvegicus [2]) | Inflamed (Rattus norvegicus [4]) | Writhes (Mus musculus [6]) | inhibition in vivo at 30 mg/kg (Mus musculus [6]) | Inflamed (Rattus norvegicus [8]) | Normal (Rattus norvegicus [8]) | Drug level (Rattus norvegicus [9]) | Normal (Rattus norvegicus [10]) | Analgesic (Rattus norvegicus [13]) | Writhes (Mus musculus [16]) | inhibition in vivo at 30 mg/kg (Mus musculus [16]) | Normal (Rattus norvegicus [19]) | Writhes (Mus musculus [20]) | inhibition in vivo at 30 mg/kg (Mus musculus [20]) | Analgesic (Rattus norvegicus [21]) | Analgesic (Rattus norvegicus [23]) | Drug level (Rattus norvegicus [28]) | Drug level (Rattus norvegicus [29]) | further results
COc1ccc2c(c1)c(/C=C/CCCC(=O)O)c(C)n2C(=O)c1ccc(Cl)cc1 | 25.4 mmHg | 2.1 µg/mL | 27.6 mmHg | 7.2 | 65% | 26 mmHg | 24.8 mmHg | 6.1 µg/mL | 24 mmHg | 100% | 16.4 | 20% | 25.6 mmHg | 15.3 | 26% | 60% | 60% | 2.2 µg/mL | 24.1 µg/mL | Normal (Rattus norvegicus [1]): 23 mmHg; Normal (Rattus norvegicus [3]): 24.4 mmHg; Analgesic (Rattus norvegicus [5]): 0%; Inflamed (Rattus norvegicus [7]): 23.8 mmHg; Inflamed (Rattus norvegicus [10]): 16.8 mmHg; Inflamed (Rattus norvegicus [11]): 25 mmHg; Normal (Rattus norvegicus [11]): 25.2 mmHg; Analgesic (Rattus norvegicus [12]): 60%; Analgesic (Rattus norvegicus [14]): 10%; Analgesic (Rattus norvegicus [15]): 40%; Drug level (Rattus norvegicus [17]): 1.1 µg/mL; Normal (Rattus norvegicus [18]): 23.2 mmHg; Inflamed (Rattus norvegicus [22]): 13 mmHg; Analgesic (Rattus norvegicus [24]): 40%; Drug level (Rattus norvegicus [25]): 2.2 µg/mL; Drug level (Rattus norvegicus [26]): 1.6 µg/mL; Inflamed (Rattus norvegicus [27]): 21.6 mmHg; Normal (Rattus norvegicus [27]): 22 mmHg
COc1ccc2c(c1)c(/C=C/CC(=O)O)c(C)n2C(=O)c1ccc(Cl)cc1 | 14.2 mmHg | <1 µg/mL | 21.6 mmHg | 23 | 46% | 20.2 mmHg | 23.4 mmHg | 10 µg/mL | 25.8 mmHg | 30% | 34 | 19% | 25.4 mmHg | 28.6 | 32% | 10% | 30% | <1 µg/mL | 17 µg/mL | Writhes (Mus musculus [30]): 29.5; inhibition in vivo at 30 mg/kg (Mus musculus [30]): 28%; Drug level (Rattus norvegicus [31]): <1 µg/mL; Drug level (Rattus norvegicus [32]): 26 µg/mL
